Rows were chosen to be rich in hits. Some 2.2% of all compounds tested hit in one or more screens of this group.
LEDGF integ inh – blocks HIV-1 LEDGF/p75-dependent DNA integration; AID 743269; TR-FRET IN-LEDGF/p75 DNA integration, Eu/Cy5; inhibition, % at 3.7 µM; 370,000 compounds, 0.64% hits;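 active = inhibition above the screen-wide mean plus 3 SD, cut at about 13% in these data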;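 also: signal is the Cy5 over europium emission ratio at 671 and 618 nm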
HTRA1 inh – HTRA1 (human) protease inhibition. inhibition, % at 5.96 µM. AID 504803. Q92743. recombinant HTRA1, FP-rhodamine activity-based probe, fluorescence polarization. 340,000 compounds, 0.5% hits; in the data active = inhibition above about 36%
TCR CD3 inh – blocks the human TCR-CD3 interaction. TAMRA-labeled TCR probe fluorescence, biochemical. inhibition, % at 9.4 µM. AID 651800. 360,000 compounds, 0.37% hits;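 also: recombinant mutant TCR 2C K166C tagged with TAMRA read by polarization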
mABHD4 FP – ABHD4 (mouse) inhibition, primary FP screen | Q8VD66 | purified mABHD4, FP-Rh probe fluorescence polarization | inhibition, % at 8.92 µM | 370,000 compounds, 0.54% hits | AID 720543;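 active = inhibition exceeding the mean over every tested compound plus 3 SD, cut at about 30% in these data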
Target sequence (Q8VD66 whole entry, looked up): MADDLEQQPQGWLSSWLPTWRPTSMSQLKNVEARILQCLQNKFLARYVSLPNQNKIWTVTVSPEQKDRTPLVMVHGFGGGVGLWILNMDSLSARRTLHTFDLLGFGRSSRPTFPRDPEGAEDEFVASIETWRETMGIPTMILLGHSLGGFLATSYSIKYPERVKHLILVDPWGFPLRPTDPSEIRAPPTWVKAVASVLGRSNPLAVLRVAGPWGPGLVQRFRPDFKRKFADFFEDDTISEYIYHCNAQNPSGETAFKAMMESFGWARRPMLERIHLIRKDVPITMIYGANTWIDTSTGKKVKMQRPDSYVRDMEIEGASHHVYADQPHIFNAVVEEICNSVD
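Assay system: mouse ABHD4 enzyme, wild type / Also added: fluorescent activity-based probe FP-Rh / Doses: single nominal dose of 8.92 µM, 0.89% DMSO final / Timing: 45 min compound pre-incubation plus 60 min probe step, 25 °C / Signal: FP readout, ex 525 nm / em 598 nm / Control set: S159A mutant/DMSO as 100%, compound-well median as 0%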
SIAE inh – blocks human sialic acid acetylesterase. Q9HAT2. SIAE FP-Rh probe binding, fluorescence polarization. inhibition, % at 9.66 µM. 370,000 compounds, 0.69% hits. AID 1053197;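 active = inhibition above a cutoff: mean of compounds within the control limits plus 3 SD of those, cut at about 17% in these data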
TDP2 absorb – TDP2 (human) inhibition, absorbance primary screen; O95551; recombinant TDP2, T5PNP hydrolysis, p-nitrophenol absorbance 415 nm; inhibition, % at 12.8 µM; 370,000 compounds, 0.34% hits;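 active = inhibition above the mean of all tested compounds plus 3 SD, set per campaign, cut at about 25% in these data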
Target sequence (O95551 whole entry, looked up): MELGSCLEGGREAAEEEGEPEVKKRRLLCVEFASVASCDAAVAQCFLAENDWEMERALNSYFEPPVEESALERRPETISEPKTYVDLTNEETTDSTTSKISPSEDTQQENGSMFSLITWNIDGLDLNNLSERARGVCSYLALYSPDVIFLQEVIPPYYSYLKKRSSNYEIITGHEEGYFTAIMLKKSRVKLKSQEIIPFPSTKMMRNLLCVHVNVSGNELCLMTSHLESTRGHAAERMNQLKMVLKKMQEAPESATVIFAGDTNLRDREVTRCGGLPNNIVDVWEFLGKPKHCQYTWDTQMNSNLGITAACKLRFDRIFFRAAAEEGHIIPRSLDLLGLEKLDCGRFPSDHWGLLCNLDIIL
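Material: recombinant human TDP2; quantity: TDP2 enzyme at 120 nM final; medium: Tris-HCl pH 7.5 with MgCl2; compound: single concentration, 12.8 µM nominal, with 1% DMSO; incubation: 2 h enzyme incubation at 37 °C; signal: epi absorbance; measure: percent inhibition; benchmarks: high control without enzyme, low control DMSO plus TDP2; repeats: singlicate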
BSA TAMRA ctr – counter-screen for TCR-CD3 interaction inhibitors: BSA probe. shares compounds with TCR CD3 inh. TAMRA-labeled BSA probe fluorescence counterscreen. inhibition, % at 9.4 µM. 1,200 compounds, 10% hits. AID 652035; in the data active = inhibition above about 23%
TCR-CD3 inh conf – confirmation of human TCR-CD3 interaction inhibitors; shares compounds with TCR CD3 inh; TAMRA-labeled TCR probe fluorescence binding assay; inhibition, % at 9.4 µM; 1,200 compounds, 48% hits; AID 652036
A number is an active result. Rule as the data show it, unless noted: active = inhibition above about 19%; inactive = the rest.

What do the screens show for `CCC(=O)NC(=S)NNC(=O)c1ccc(OC)cc1`?
LEDGF integ inh: inactive; HTRA1 inh: inactive; TCR CD3 inh: 20.1; mABHD4 FP: inactive; SIAE inh: inactive; TDP2 absorb: inactive; BSA TAMRA ctr: inactive; TCR-CD3 inh conf: inactive

Results for Nc1nonc1N/N=C\c1ccccc1 ?
LEDGF integ inh: inactive; HTRA1 inh: inactive; TCR CD3 inh: inactive; mABHD4 FP: inactive; SIAE inh: inactive; TDP2 absorb: inactive

What do the screens show for `O=C(Nc1ccc(Cl)c(Cl)c1)O/N=C/c1ccncc1`?
LEDGF integ inh: inactive; HTRA1 inh: inactive; TCR CD3 inh: 41.8; mABHD4 FP: inactive; SIAE inh: inactive; TDP2 absorb: inactive; BSA TAMRA ctr: inactive; TCR-CD3 inh conf: 19.7

How did O=C(N/N=C/c1ccoc1)c1cc(O)cc(O)c1 do in these assays?
LEDGF integ inh: inactive; HTRA1 inh: inactive; TCR CD3 inh: 20.1; mABHD4 FP: inactive; SIAE inh: inactive; TDP2 absorb: inactive; BSA TAMRA ctr: inactive; TCR-CD3 inh conf: 22.6

How did CC(=O)c1cccc(NC(=O)C(OC(=O)c2cccc(S(=O)(=O)N(C)c3ccccc3)c2)c2ccccc2)c1 (configuration not stated) do in these assays?
LEDGF integ inh: inactive; HTRA1 inh: inactive; TCR CD3 inh: 31.0; mABHD4 FP: inactive; SIAE inh: inactive; TDP2 absorb: inactive; BSA TAMRA ctr: inactive; TCR-CD3 inh conf: 31.8

Results for Cc1nonc1NC(=O)CSc1nc(C23CC4CC(CC(C4)C2)C3)nc2ccccc12 ?
LEDGF integ inh: inactive; HTRA1 inh: inactive; TCR CD3 inh: 20.2; mABHD4 FP: inactive; SIAE inh: inactive; TDP2 absorb: inactive; BSA TAMRA ctr: inactive; TCR-CD3 inh conf: inactive

What do the screens show for `Cc1c(Cl)cc(C(C)C)c(O)c1CN1CCOCC1`?
LEDGF integ inh: inactive; HTRA1 inh: inactive; TCR CD3 inh: inactive; mABHD4 FP: inactive; SIAE inh: inactive; TDP2 absorb: inactive

What do the screens show for `CC1=NN(C(=O)CSCc2ccccc2)C(O)(c2ccc(Cl)cc2)C1` (configuration not stated)?
LEDGF integ inh: inactive; HTRA1 inh: inactive; TCR CD3 inh: 19.9; mABHD4 FP: inactive; SIAE inh: inactive; TDP2 absorb: inactive; BSA TAMRA ctr: inactive; TCR-CD3 inh conf: inactive

How did CN(C)c1ccc(C(=O)OCC(=O)NC2CCCCC2)cc1 do in these assays?
LEDGF integ inh: inactive; HTRA1 inh: inactive; TCR CD3 inh: inactive; mABHD4 FP: inactive; SIAE inh: inactive; TDP2 absorb: inactive

Results for COc1ccc(-c2c(C(=O)c3ccccc3)[nH]c(N)c2C(=O)c2c[nH]c3ccccc23)cc1OC ?
LEDGF integ inh: inactive; mABHD4 FP: inactive; SIAE inh: inactive; TDP2 absorb: inactive

What do the screens show for `Cc1cc(C)cc(NC(=O)C(OC(=O)c2ccc(NC(=O)CC#N)cc2)c2ccccc2)c1` (configuration not stated)?
LEDGF integ inh: inactive; HTRA1 inh: inactive; TCR CD3 inh: 26.9; mABHD4 FP: inactive; SIAE inh: inactive; TDP2 absorb: inactive; BSA TAMRA ctr: inactive; TCR-CD3 inh conf: inactive

Results for CCCCS(=O)(=O)N1CCCC(C(=O)NCC2CCCO2)C1 (configuration not stated) ?
LEDGF integ inh: inactive; HTRA1 inh: inactive; TCR CD3 inh: inactive; mABHD4 FP: inactive; SIAE inh: inactive; TDP2 absorb: inactive

Results for Oc1cccc(NC(=S)Nc2ccccc2)c1 ?
LEDGF integ inh: inactive; HTRA1 inh: inactive; TCR CD3 inh: inactive; mABHD4 FP: inactive; SIAE inh: inactive; TDP2 absorb: inactive

What do the screens show for `Cc1cc(=O)[nH]c(SCC(=O)Nc2ccc(Cl)cc2)n1`?
LEDGF integ inh: inactive; mABHD4 FP: inactive; SIAE inh: inactive; TDP2 absorb: inactive

How did Oc1ccc(C(=S)N2CCCC2)cc1 do in these assays?
LEDGF integ inh: inactive; HTRA1 inh: inactive; TCR CD3 inh: inactive; mABHD4 FP: inactive; SIAE inh: inactive; TDP2 absorb: inactive

How did O=C(NCc1ccc(C(=O)N2CCOCC2)cc1)c1cccc(Br)c1 do in these assays?
LEDGF integ inh: inactive; mABHD4 FP: inactive; SIAE inh: inactive; TDP2 absorb: inactive

How did CCCNc1c(NS(=O)(=O)c2ccc(C)cc2C)c(=O)oc2ccccc12 do in these assays?
LEDGF integ inh: inactive; HTRA1 inh: inactive; TCR CD3 inh: inactive; mABHD4 FP: inactive; SIAE inh: inactive; TDP2 absorb: inactive

How did Cc1ccc(NS(=O)(=O)c2ccc(Cl)c(C(=O)Nc3ccccc3-c3nc4ccccc4[nH]3)c2)cc1C do in these assays?
LEDGF integ inh: inactive; HTRA1 inh: inactive; TCR CD3 inh: 78; mABHD4 FP: inactive; SIAE inh: inactive; TDP2 absorb: inactive; BSA TAMRA ctr: inactive; TCR-CD3 inh conf: 37

What do the screens show for `COc1cc(OC)cc(C(=O)N/N=C/c2ccc(OC)c(COc3ccc4ccccc4c3)c2)c1`?
LEDGF integ inh: inactive; HTRA1 inh: inactive; TCR CD3 inh: 39.6; mABHD4 FP: inactive; SIAE inh: inactive; TDP2 absorb: inactive; BSA TAMRA ctr: inactive; TCR-CD3 inh conf: 34.6

How did COc1ccc(C2=CCN(C)C(=O)N2c2ccc([N+](=O)[O-])cc2)cc1 do in these assays?
LEDGF integ inh: inactive; mABHD4 FP: inactive; SIAE inh: inactive; TDP2 absorb: inactive

Results for COc1ccc(/C=N/OCC(=O)N=Nc2c(O)[nH]c3ccc(Br)cc23)cc1 ?
LEDGF integ inh: inactive; HTRA1 inh: inactive; TCR CD3 inh: inactive; mABHD4 FP: inactive; SIAE inh: inactive; TDP2 absorb: inactive

Results for O=C(CCc1nnc(CCCCc2ccccc2)o1)N1CCC(N2CCCC2)CC1 ?
LEDGF integ inh: inactive; HTRA1 inh: inactive; TCR CD3 inh: 24; mABHD4 FP: inactive; SIAE inh: inactive; TDP2 absorb: inactive; BSA TAMRA ctr: inactive; TCR-CD3 inh conf: inactive

Results for CCN(CC)CCCC(C)n1c(C)cc(C(=O)NS(=O)(=O)c2ccc(C)cc2)c1C (configuration not stated) ?
LEDGF integ inh: inactive; HTRA1 inh: inactive; TCR CD3 inh: inactive; mABHD4 FP: inactive; SIAE inh: inactive; TDP2 absorb: inactive

Results for COc1cc(OC)cc(C(=O)NNC(=S)NC(=O)c2cccnc2)c1 ?
LEDGF integ inh: inactive; HTRA1 inh: inactive; TCR CD3 inh: 23.5; mABHD4 FP: inactive; SIAE inh: inactive; TDP2 absorb: inactive; BSA TAMRA ctr: inactive; TCR-CD3 inh conf: 19.7

Results for COc1ccc(-c2nn(-c3ccccc3)cc2/C=N/O)cc1OC ?
LEDGF integ inh: inactive; HTRA1 inh: inactive; TCR CD3 inh: inactive; mABHD4 FP: inactive; SIAE inh: inactive; TDP2 absorb: inactive

What do the screens show for `O=C(O)CC(=O)NC12CC3CC(CC(C3)C1)C2`?
LEDGF integ inh: inactive; HTRA1 inh: inactive; TCR CD3 inh: inactive; mABHD4 FP: inactive; SIAE inh: inactive; TDP2 absorb: inactive

Results for Cc1ccc(S(=O)(=O)NCC(C)n2cncn2)cc1C (configuration not stated) ?
LEDGF integ inh: inactive; HTRA1 inh: inactive; TCR CD3 inh: inactive; mABHD4 FP: inactive; SIAE inh: inactive; TDP2 absorb: inactive

High-throughput results: PubChem BioAssay, The Scripps Research Institute Molecular Screening Center
